Values joined by “and” are separate entries in the source; they are usually repeats but may differ in a detail not shown here. Identical values can stand only once.
These compounds were tested against Methionine--tRNA ligase, mitochondrial (Homo sapiens) (UniProt Q96GW9) (assay: human mtMetRS tRNA charging inhibition – biochemical, radioactivity, round 1, selectivity assay for T. brucei MetRS inhibitor project, late-stage follow-up (AID 743061;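 further: 0% = DMSO with full reaction and 100% = DMSO wells lacking tRNA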)). Conditions: recombinant human mtMetRS, [3H]Met tRNA charging, at 1 µM, stronger effect = higher value.
How it was run: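 Material – recombinant human mitochondrial methionyl-tRNA synthetase (MetRS) · Input – 13 nM enzyme · Also added – 240 nM [3H]methionine with bulk E. coli tRNA acceptor · Compound dosing – 10 and 1 µM · Schedule – 15 min preincubation, 1 h reaction, room temperature · Detection – scintillation counts of TCA-precipitated charged tRNA on filters · Benchmarks – high DMSO, low without tRNA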

SMILES | inhibition
COc1ccc2[nH]c3nc(SCC(=O)Nc4ccc5c(c4)OCO5)nnc3c2c1 | 14.3%
O=C(Cn1cc(C(=O)C(=O)N2CCOCC2)c2ccccc21)Nc1cccc(C(F)(F)F)c1 | -22.4%
COc1ccc(OCC(O)CNC(=O)Nc2ccc(Cl)cc2)cc1 (stereo not given) | -6.26%
Cc1ccc(NC(=O)CN(C)C(=O)CCSc2ccc(F)cc2)cc1 | -35.7%
O=C(C(=O)N1CCOCC1)c1cn(CC(=O)N2CCCc3ccccc32)c2ccccc12 | 8.2%
CCCCCCCCCC1NC(C(=O)O)Cc2c1[nH]c1ccccc21 (stereo not given) | -2.41%
O=C(CC=NOCc1ccc([N+](=O)[O-])cc1)Nc1ccc(Br)cc1 | -22.4%
Clc1ccc(-c2nnc(SCc3nc4ccccc4[nH]3)o2)c(Cl)c1 | -3.17%
COc1cccc(NC(=O)C2CC(=O)n3c(nc4ccccc43)N2)c1 (stereo not given) | 1.46%
O=C(NCCc1nc2ccccc2[nH]1)c1ccc(Cl)cc1 | 5.42%
O=C(Nc1ccc(F)c(Cl)c1)C1CC(=O)n2c(nc3ccccc32)N1 (stereo not given) | -11.1% and -0.44%
COCCc1nc2ccc(C(=O)NCCc3nc4ccc(OC)cc4[nH]3)cc2o1 | -5.43%
CN(Cc1cc(Cl)cc(Cl)c1)[C@H]1C[C@H]2c3[nH]c4ccccc4c3CCN2C(=O)[C@H]1CO | 14%
CC(C)(C)[C@H]1C=C(C(=O)NCc2nc3ccccc3[nH]2)O[C@@H](OCc2ccc(CO)cc2)C1 | -20.5%
O=C(CSC1CC(=O)N(c2cccc(Cl)c2)C1=O)Nc1ccc(Br)cc1 (stereo not given) | -12.3%
O=C(Cn1cc(C(=O)C(=O)N2CCCC2)c2ccccc21)Nc1ccccc1 | -7.71%
O=C(CC=NOCc1ccc([N+](=O)[O-])cc1)Nc1ccc(Cl)cc1 | -13%
CCO[C@H]1OC(C(=O)NCc2nc3ccccc3[nH]2)=C[C@@H](c2ccc(Br)cc2)[C@@H]1CCCO | -15%

SMILES | inhibition
O=C(Cn1cc(C(=O)c2ccccc2)c2ccccc21)Nc1cccc(C(F)(F)F)c1 | -2.29%
O=C(NCc1nc2ccccc2[nH]1)C1=C[C@@H](c2ccccc2)C[C@@H](OCc2ccc(CO)cc2)O1 | -16.8%
CC(=O)c1c[nH]c(C(=O)NCc2cccc(C(F)(F)F)c2)c1 | -7.99%
CNC(=S)N(CCc1ccccc1)C1CC(=O)N(c2ccc(Br)cc2)C1=O (stereo not given) | 39%
CCN(CC)C(=O)C(=O)c1cn(CC(=O)N2CCCc3ccccc32)c2ccccc12 | -14.3%
CCO[C@@H]1OC(C(=O)NCc2nc3ccccc3[nH]2)=C[C@H](c2ccc(Br)cc2)[C@H]1CCCO | -4.89%
CC(=O)c1cn(CC(=O)Nc2cccc(C(F)(F)F)c2)c2ccccc12 | -20.4%
O=C(NCCc1nc2ccccc2[nH]1)c1c(F)cccc1F | 0.56%
COc1ccccc1NC(=O)Cn1cc(C(=O)C(=O)N2CCOCC2)c2ccccc21 | -9.04%
Cc1cccc(C(=O)NCCc2nc3ccccc3n2CCOc2ccccc2)c1 | 1.28%
O=C(NCCc1nc2ccccc2[nH]1)c1ccc(Cl)c(Cl)c1 | 2.38%
CCC(=O)c1cn(CC(=O)Nc2cccc(C(F)(F)F)c2)c2ccccc12 | -18.3%
O=C(NCc1nc2ccccc2[nH]1)C1=C[C@H](c2csc3ccccc23)C[C@H](OCCCCO)O1 | -9.21%
CC(C)c1nc2ccc(C(=O)N(C)CCc3nc4ccc(F)cc4[nH]3)cc2o1 | -1.54%
Cc1ccc(C(=O)NCCc2nc3ccccc3[nH]2)cc1C | 1.34%
O=C(NCc1nc2ccccc2[nH]1)C1=C[C@H](c2ccc3c(c2)OCO3)C[C@H](OCCCCO)O1 | -10.7%
Cc1cccc2[nH]c(CCN(C)C(=O)c3cccc(C4CCNC4)c3)nc12 (stereo not given) | -6.15%

Source: PubChem BioAssay AID743061 (The Scripps Research Institute Molecular Screening Center, 2013)
